According to ChEMBL document CHEMBL4382197, “Discovery of QCA570 as an Exceptionally Potent and Efficacious Proteolysis Targeting Chimera (PROTAC) Degrader of the Bromodomain and Extra-Terminal (BET) Proteins Capable of Inducing Complete and Durable Tumor Regression” (J Med Chem, 2018):
Active and inactive are the calls of the source. No cut-off for these calls is given here.

Tests used:
[1] = system: RS4-11; experiment: Antitumor activity against human RS4:11 cells xenografted in SCID mouse assessed tumor growth inhibition at 5 mg/kg, iv administered weekly; assay type: functional, organism-based
How it was run: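 RS4;11 xenografts: 5×10^6 cells in 50% Matrigel injected subcutaneously on the dorsal side of SCID mice, one tumor per mouse. Randomized to treatment or vehicle at ~100 mm3. Intravenous dosing on several schedules, including 3 times per week for 3 weeks and weekly. Volume = L × W2/2; body weight tracked.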

[2] = target: T1, Protein cereblon/Bromodomain-containing protein 4/Cullin-4A (Homo sapiens) (UniProt O60885+Q96SW2+Q13619); experiment: Protac activity at cereblon/cullin 4A/BRD4 in human RS4:11 cells assessed as BRD4 degradation at 0.5 nM after 3 hrs in presence of proteasome inhibitor MG132 by Western blot analysis; assay type: cell-based
How it was run: (§1)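 RS4;11 cells were pre-treated for 2 h with DMSO, lenalidomide (10 μM), MLN4924 (1 μM) or MG-132 (20 μM). The degrader was then added at 0.5 nM for 3 h. Lysates were immunoblotted for BRD2, BRD3 and BRD4, with GAPDH as loading control.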

[3] = system: Mus musculus; experiment: In vivo Protac activity at cereblon/cullin/BET in tumor of human RS4:11 cells xenografted in SCID mouse assessed as reduction in cMyc protein expression at 1 to 5 mg/kg, iv administered as single dose and measured at 1 to 24 hrs post dose by Western blot analysis; assay type: functional, organism-based
How it was run: (§2)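 SCID mice bearing subcutaneous RS4;11 tumors were given a single intravenous dose of 1 or 5 mg/kg. Tumors were harvested at 1, 6 and 24 h, two mice per time point. Tissue was ground in liquid nitrogen and lysed in CST buffer with protease inhibitors. 20 µg lysate per lane was probed for BRD2, BRD3, BRD4, c-Myc and cleaved PARP, with GAPDH as loading control.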

[4] = Drug uptake in heart of SCID mouse xenografted with human RS4:11 cells at 5 mg/kg, iv measured at 6 hrs by LC-MS/MS analysis; assay type: ADME, organism-based; details: in vivo, BLD = below limit of detection
How it was run: (§3)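 Female SCID mice with RS4;11 tumors received a single 5 mg/kg intravenous dose in 20% PCP/80% PBS. Plasma (heparin) and tissues were taken at 1, 3 and 6 h, one mouse per time point in duplicate. Plasma was precipitated with acetonitrile containing internal standard. Tissues were homogenized 5:1 in 20% acetonitrile. Quantified by LC-MS/MS against spiked plasma standards (2–2000 ng/mL); values in ng/ml or ng/g.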

[5] = Drug uptake in kidney of SCID mouse xenografted with human RS4:11 cells at 5 mg/kg, iv measured at 6 hrs by LC-MS/MS analysis; assay type: ADME, organism-based; details: in vivo, BLD = below limit of detection; how it was run: as §3
[6] = target: T2, Protein cereblon/Bromodomain-containing protein 3/Cullin-4A (Homo sapiens) (UniProt Q15059+Q96SW2+Q13619); experiment: Protac activity at cereblon/cullin 4A/BRD3 in human RS4:11 cells assessed as BRD3 degradation at 0.5 nM after 3 hrs by Western blot analysis; assay type: cell-based
T2 sequence (Q13619 whole entry, looked up): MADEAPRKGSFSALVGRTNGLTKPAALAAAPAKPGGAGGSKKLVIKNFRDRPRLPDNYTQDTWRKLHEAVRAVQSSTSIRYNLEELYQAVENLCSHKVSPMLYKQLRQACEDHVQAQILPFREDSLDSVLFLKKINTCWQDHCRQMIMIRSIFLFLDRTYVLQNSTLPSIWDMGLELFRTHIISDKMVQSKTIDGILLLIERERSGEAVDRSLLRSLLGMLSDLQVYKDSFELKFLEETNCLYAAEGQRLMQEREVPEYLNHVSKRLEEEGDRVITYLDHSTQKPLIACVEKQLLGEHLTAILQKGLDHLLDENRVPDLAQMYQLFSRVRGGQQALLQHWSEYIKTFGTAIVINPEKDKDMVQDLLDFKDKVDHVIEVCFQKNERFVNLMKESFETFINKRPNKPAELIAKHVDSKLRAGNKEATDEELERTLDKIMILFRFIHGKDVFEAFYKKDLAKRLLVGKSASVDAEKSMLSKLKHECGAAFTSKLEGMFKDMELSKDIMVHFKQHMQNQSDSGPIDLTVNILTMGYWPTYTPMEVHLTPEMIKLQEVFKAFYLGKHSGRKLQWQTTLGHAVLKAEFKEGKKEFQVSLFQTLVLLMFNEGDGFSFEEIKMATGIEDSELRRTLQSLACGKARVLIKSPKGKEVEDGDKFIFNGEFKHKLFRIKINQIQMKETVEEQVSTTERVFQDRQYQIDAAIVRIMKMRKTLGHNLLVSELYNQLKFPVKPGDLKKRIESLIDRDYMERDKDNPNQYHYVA
T2 sequence (Q15059 whole entry, looked up): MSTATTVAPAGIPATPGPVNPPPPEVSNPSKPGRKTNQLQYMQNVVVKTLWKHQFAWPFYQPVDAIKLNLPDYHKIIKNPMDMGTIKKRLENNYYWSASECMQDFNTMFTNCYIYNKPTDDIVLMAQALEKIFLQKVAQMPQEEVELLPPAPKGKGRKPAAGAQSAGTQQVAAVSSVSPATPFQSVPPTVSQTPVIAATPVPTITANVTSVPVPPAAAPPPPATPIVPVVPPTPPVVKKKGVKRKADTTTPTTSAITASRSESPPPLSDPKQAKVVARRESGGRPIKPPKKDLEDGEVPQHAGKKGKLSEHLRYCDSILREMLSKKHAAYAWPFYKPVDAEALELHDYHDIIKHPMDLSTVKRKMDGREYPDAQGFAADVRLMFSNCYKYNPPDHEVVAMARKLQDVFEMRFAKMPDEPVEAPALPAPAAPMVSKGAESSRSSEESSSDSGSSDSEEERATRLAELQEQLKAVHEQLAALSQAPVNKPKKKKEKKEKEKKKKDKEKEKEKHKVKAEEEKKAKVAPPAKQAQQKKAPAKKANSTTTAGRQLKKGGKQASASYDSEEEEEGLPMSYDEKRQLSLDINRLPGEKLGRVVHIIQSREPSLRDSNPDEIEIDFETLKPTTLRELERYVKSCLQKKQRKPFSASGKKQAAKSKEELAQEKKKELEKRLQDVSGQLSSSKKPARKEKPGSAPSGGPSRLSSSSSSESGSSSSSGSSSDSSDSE
T2 sequence (Q96SW2 whole entry, looked up): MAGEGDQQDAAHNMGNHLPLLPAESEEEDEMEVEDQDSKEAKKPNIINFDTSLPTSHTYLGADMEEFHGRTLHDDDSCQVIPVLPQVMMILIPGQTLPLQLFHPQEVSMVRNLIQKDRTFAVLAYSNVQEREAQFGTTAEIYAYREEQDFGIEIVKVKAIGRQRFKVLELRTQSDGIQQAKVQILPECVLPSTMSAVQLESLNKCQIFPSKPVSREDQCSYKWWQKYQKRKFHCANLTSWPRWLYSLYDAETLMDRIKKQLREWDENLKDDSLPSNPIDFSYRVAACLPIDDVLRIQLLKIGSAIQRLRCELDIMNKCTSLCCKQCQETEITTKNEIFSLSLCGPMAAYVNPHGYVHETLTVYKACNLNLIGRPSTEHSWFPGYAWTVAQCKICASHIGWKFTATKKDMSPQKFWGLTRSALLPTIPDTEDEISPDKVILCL

[7] = target: T3, Protein cereblon/Bromodomain-containing protein 2/Cullin-4A (Homo sapiens) (UniProt P25440+Q96SW2+Q13619); experiment: Protac activity at cereblon/cullin 4A/BRD2 in human RS4:11 cells assessed as BRD2 degradation at 0.5 nM after 3 hrs by Western blot analysis; assay type: cell-based
T3 sequence (P25440 whole entry, looked up): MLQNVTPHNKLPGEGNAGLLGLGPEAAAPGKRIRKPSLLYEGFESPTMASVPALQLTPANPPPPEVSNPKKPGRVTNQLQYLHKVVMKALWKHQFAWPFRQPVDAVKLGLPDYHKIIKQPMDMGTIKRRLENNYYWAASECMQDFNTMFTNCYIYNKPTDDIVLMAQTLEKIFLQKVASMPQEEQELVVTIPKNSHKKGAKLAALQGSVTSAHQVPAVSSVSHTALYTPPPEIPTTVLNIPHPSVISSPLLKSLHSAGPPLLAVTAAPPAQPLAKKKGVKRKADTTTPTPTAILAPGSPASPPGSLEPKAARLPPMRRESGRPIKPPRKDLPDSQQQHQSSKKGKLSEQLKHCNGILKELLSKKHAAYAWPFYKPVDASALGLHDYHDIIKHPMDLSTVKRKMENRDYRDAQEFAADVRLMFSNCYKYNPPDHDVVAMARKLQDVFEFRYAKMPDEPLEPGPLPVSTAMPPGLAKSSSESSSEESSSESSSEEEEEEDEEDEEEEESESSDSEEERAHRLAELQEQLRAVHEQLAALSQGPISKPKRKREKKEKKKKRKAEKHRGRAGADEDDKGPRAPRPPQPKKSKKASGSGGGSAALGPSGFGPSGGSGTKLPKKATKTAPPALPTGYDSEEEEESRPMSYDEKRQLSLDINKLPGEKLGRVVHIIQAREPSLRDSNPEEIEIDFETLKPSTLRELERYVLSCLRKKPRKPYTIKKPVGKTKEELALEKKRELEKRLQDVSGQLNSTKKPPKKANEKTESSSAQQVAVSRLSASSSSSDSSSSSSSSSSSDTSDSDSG
T3 sequence (Q13619 whole entry, looked up): as the sequence (Q13619 whole entry, looked up) above
T3 sequence (Q96SW2 whole entry, looked up): as the sequence (Q96SW2 whole entry, looked up) above

[8] = Toxicity in SCID mouse xenografted with human RS4:11 cells at 1 to 5 mg/kg, iv administered 3 times per week for 3 weeks; assay type: organism-based; details: in vivo, 504 h
How it was run: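 SCID mice received a subcutaneous dorsal implant of 5×10^6 RS4;11 cells in 50% Matrigel, one tumor per mouse. Mice were randomized at ~100 mm3 into treatment or vehicle groups. Doses were 1, 2.5 or 5 mg/kg three times weekly for 3 weeks, with body weight and signs of toxicity monitored.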

[9] = target: T1, Protein cereblon/Bromodomain-containing protein 4/Cullin-4A (Homo sapiens); experiment: Protac activity at cereblon/cullin 4A/BRD4 in human MV4-11 cells assessed as BRD4 degradation at 10 pM after 3 hrs by Western blot analysis; assay type: cell-based
[10] = target: T1, Protein cereblon/Bromodomain-containing protein 4/Cullin-4A (Homo sapiens); experiment: Protac activity at cereblon/cullin 4A/BRD4 in human RS4:11 cells assessed as BRD4 degradation at 0.5 nM after 3 hrs in presence of neddylation inhibitor MLN4924 by Western blot analysis; assay type: cell-based; how it was run: as §1
[11] = system: Mus musculus; experiment: In vivo Protac activity at cereblon/cullin/BRD3 in tumor of human RS4:11 cells xenografted in SCID mouse assessed as reduction in BRD3 protein expression at 1 to 5 mg/kg, iv administered as single dose and measured at 1 to 6 hrs post dose by Western blot analysis; assay type: functional, organism-based; how it was run: as §2
[12] = target: T3, Protein cereblon/Bromodomain-containing protein 2/Cullin-4A (Homo sapiens); experiment: Protac activity at cereblon/cullin 4A/BRD2 in human RS4:11 cells assessed as BRD2 degradation at 0.5 nM after 3 hrs in presence of neddylation inhibitor MLN4924 by Western blot analysis; assay type: cell-based; how it was run: as §1
[13] = system: MOLM-13; experiment: Growth inhibition of human MOLM13 cells after 96 hrs by CCK8 assay; assay type: functional, cell-based; details: MOLM-13, 96 h
[14] = Drug uptake in liver of SCID mouse xenografted with human RS4:11 cells at 5 mg/kg, iv measured at 6 hrs by LC-MS/MS analysis; assay type: ADME, organism-based; details: in vivo, BLD = below limit of detection; how it was run: as §3
[15] = system: MV4-11; experiment: Induction of apoptosis in human MV4-11 cells at 0.1 to 10 uM after 48 hrs by Annexin V/propidium iodine-double staining-based flow cytometry; assay type: functional, cell-based
[16] = target: T2, Protein cereblon/Bromodomain-containing protein 3/Cullin-4A (Homo sapiens); experiment: Protac activity at cereblon/cullin 4A/BRD3 in human RS4:11 cells assessed as BRD3 degradation at 10 pM after 3 hrs by Western blot analysis; assay type: cell-based
[17] = system: RS4-11; experiment: Growth inhibition of human RS4:11 cells after 96 hrs by CCK8 assay; assay type: functional, cell-based; details: RS4-11, 96 h
[18] = system: Mus musculus; experiment: In vivo Protac activity at cereblon/cullin/BRD2 in tumor of human RS4:11 cells xenografted in SCID mouse assessed as reduction in BRD2 protein expression at 1 to 5 mg/kg, iv administered as single dose and measured at 1 to 6 hrs by Western blot analysis; assay type: functional, organism-based; how it was run: as §2
[19] = system: MV4-11; experiment: Induction of apoptosis in human MV4-11 cells after 24 to 48 hrs by Annexin V/propidium iodine-double staining-based flow cytometry; assay type: functional, cell-based
How it was run: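 Leukemia cells were treated for 24 h or 48 h at the indicated concentrations. They were then collected, washed in cold PBS and stained with Annexin V and propidium iodide. Apoptotic fraction was measured by flow cytometry.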

[20] = target: T1, Protein cereblon/Bromodomain-containing protein 4/Cullin-4A (Homo sapiens); experiment: Protac activity at cereblon/cullin 4A/BRD4 in human RS4:11 cells assessed as BRD4 degradation at 0.5 nM after 3 hrs by Western blot analysis; assay type: cell-based
[21] = Drug uptake in intestine of SCID mouse xenografted with human RS4:11 cells at 5 mg/kg, iv measured at 6 hrs by LC-MS/MS analysis; assay type: ADME, organism-based; details: in vivo, BLD = below limit of detection; how it was run: as §3
[22] = target: T2, Protein cereblon/Bromodomain-containing protein 3/Cullin-4A (Homo sapiens); experiment: Protac activity at cereblon/cullin 4A/BRD3 in human MV4-11 cells assessed as BRD3 degradation at 10 pM after 3 hrs by Western blot analysis; assay type: cell-based
[23] = system: Mus musculus; experiment: In vivo Protac activity at cereblon/cullin/BRD4 in tumor of human RS4:11 cells xenografted in SCID mouse assessed as reduction in BRD4 protein expression at 1 to 5 mg/kg, iv administered as single dose and measured at 1 to 6 hrs post dose by Western blot analysis; assay type: functional, organism-based; how it was run: as §2

Activity [2]: inactive | Drug uptake [4]: Bld | Drug uptake [5]: Bld | Activity [6]: Active | Activity [7]: Active | Activity [9]: Active | Activity [10]: inactive | Activity [12]: inactive | IC50 [13]: 0.062 nM | Drug uptake [14]: Bld | Activity [16]: Active | IC50 [17]: 0.032 nM | Activity [20]: Active | Drug uptake [21]: Bld | Activity [22]: Active
Structure (SMILES): Cc1nnc2n1Cc1sc(C#Cc3cnn(CCCC#Cc4cccc5c4CN(C4CCC(=O)NC4=O)C5=O)c3)c(Cc3ccccc3)c1OC2 (stereo not drawn)
TGI [1]: Active | Activity [3]: Active | Activity [8]: Non-Toxic | Activity [11]: Active | Activity [15]: Active | Activity [18]: Active | Activity [19]: Dose-dependent effect | Activity [23]: Active
